{"source": "ChEMBL document CHEMBL2157930", "about": "“Synthesis and structure-activity relationship of berberine analogues in LDLR up-regulation and AMPK activation” (2012)", "key": {"HepG2 [1]": {"system": "HepG2", "assay": "Up regulation of LDLR expression in human HepG2 cells at 10 uM after 12 hrs by RT-PCR relative to untreated control", "assay_type": "functional", "procedure,_shortened": "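HepG2 cells (MEM, 10% FBS, about 70% confluent) treated at 10 uM for 12 h. LDLR mRNA measured by real-time RT-PCR, reverse transcription 42 °C for 15 min. Normalized to β-actin by the comparative threshold cycle method and expressed as fold of untreated control (set to 1). Mean ± SEM of 3 separate experiments.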"}, "HepG2 [2]": {"system": "HepG2", "assay": "Increase in AMPKalpha phosphorylation in human HepG2 cells at 10 uM after 4 hrs by Western blot analysis relative to untreated control relative to total AMPKalpha level", "assay_type": "cell-based", "procedure,_shortened": "(§1)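 HepG2 cells in MEM with 10% FBS and antibiotics, 37 °C, 5% CO2, plated the day before to about 70% confluence. Treated with vehicle or compound at 10 uM for 4 h. Whole-cell lysates were run on SDS-PAGE and Western blotted for Thr172-phospho-AMPKa and total AMPKa. Bands were scanned and p-AMPKa was expressed as a percentage of total AMPKa. Mean ± SEM of 3 experiments.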"}, "HepG2 [3]": {"system": "HepG2", "assay": "Increase in AMPKalpha phosphorylation in human HepG2 cells at 10 uM after 4 hrs by Western blot analysis relative to untreated control", "assay_type": "cell-based", "procedure,_shortened": "as §1"}, "HepG2 [4]": {"system": "HepG2", "assay": "Increase in total AMPKalpha level in human HepG2 cells at 10 uM after 4 hrs by Western blot analysis relative to untreated control", "assay_type": "functional, cell-based", "procedure,_shortened": "as §1"}, "HepG2 [5]": {"system": "HepG2", "assay": "Induction of AMPKalpha phosphorylation in human HepG2 cells at 10 uM by Western blot analysis relative to untreated control", "assay_type": "cell-based", "settings": "TDE = time-dependent effect", "procedure,_shortened": "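Time course in HepG2: cells given 10 uM for different time intervals. Western blot for Thr172-phospho-AMPKa and total AMPKa, bands quantified, p-AMPKa as a percentage of total, compared with untreated cells. Mean ± SEM of 3 repeats.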"}, "HepG2 [6]": {"system": "HepG2", "assay": "Induction of AMPKalpha phosphorylation in human HepG2 cells after 4 hrs by Western blot analysis relative to untreated control", "assay_type": "cell-based", "procedure,_shortened": "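HepG2 cultured as above, about 70% confluent, then exposed to a range of concentrations for 4 h. Western blot for Thr172-phospho-AMPKa and total AMPKa, densitometry, p-AMPKa as a percentage of total, relative to untreated cells. Mean ± SEM of 3 experiments.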"}, "L6": {"system": "L6", "assay": "Induction of AMPKalpha phosphorylation in rat L6 cells", "assay_type": "cell-based"}}, "note": "Active and inactive are the calls of the source.", "data": [{"compound": "COc1cc2cc3[n+](cc2c(Cl)c1OC)CCc1cc2c(cc1-3)OCO2.[Cl-]", "values": [{"measurement": "fold change (FC)", "setting": "HepG2 [1]", "value": 0.92}]}, {"compound": "COc1ccc2cc3[n+](cc2c1F)CCc1cc2c(cc1-3)OCO2.[Cl-]", "values": [{"measurement": "fold change (FC)", "setting": "HepG2 [1]", "value": 1}]}, {"compound": "COc1cc2c(c(OC)c1OC)-c1cc3ccc(OC)c(OC)c3c[n+]1CC2.[Cl-]", "values": [{"measurement": "fold change (FC)", "setting": "HepG2 [1]", "value": 0.88}]}, {"compound": "COc1cc2c(cc1O)-c1cc3ccc(OC)c(OC)c3c[n+]1CC2.[Cl-]", "note": "[COLUMBAMINE CHLORIDE]", "values": [{"measurement": "fold change (FC)", "setting": "HepG2 [1]", "value": 1.15}]}, {"compound": "COc1ccc2cc3[n+](cc2c1OC)CCc1cc2c(cc1-3)OCO2.[Cl-]", "note": "[BERBERINE CHLORIDE]", "values": [{"measurement": "fold change (FC)", "setting": "HepG2 [2]", "value": "< 3.2"}, {"measurement": "Activity", "setting": "HepG2 [3]", "value": "Active"}, {"measurement": "fold change (FC)", "setting": "HepG2 [1]", "value": 2.35}, {"measurement": "Activity", "setting": "HepG2 [4]", "value": "Active"}]}, {"compound": "[Cl-].c1c2c(cc3c1OCO3)-c1cc3cc4c(cc3c[n+]1CC2)OCCO4", "values": [{"measurement": "fold change (FC)", "setting": "HepG2 [1]", "value": 0.96}]}, {"compound": "CCOc1cc2c(cc1OC)CC[n+]1cc3cc(OC)c(OC)cc3cc1-2.[Cl-]", "values": [{"measurement": "fold change (FC)", "setting": "HepG2 [1]", "value": 0.96}]}, {"compound": "COc1cc2cc3[n+](cc2cc1OC)CCc1cc2c(cc1-3)OCO2.[Cl-]", "note": "[PSEUDOBERBERINE]", "values": [{"measurement": "Activity", "setting": "HepG2 [5]", "value": "tde"}, {"measurement": "fold change (FC)", "setting": "HepG2 [2]", "value": 2.6}, {"measurement": "Activity", "setting": "HepG2 [6]", "value": "Dose-dependent effect"}, {"measurement": "Activity", "setting": "L6", "value": "Active"}, {"measurement": "Activity", "setting": "HepG2 [3]", "value": "Active"}, {"measurement": "fold change (FC)", "setting": "HepG2 [1]", "value": 3.23}, {"measurement": "Activity", "setting": "HepG2 [4]", "value": "Active"}]}, {"compound": "CCOc1cc2c(cc1OC)-c1cc3cc(OC)c(OC)cc3c[n+]1CC2.[Cl-]", "values": [{"measurement": "fold change (FC)", "setting": "HepG2 [1]", "value": 1.04}]}, {"compound": "COc1cc2cc3[n+](cc2cc1OC)CCc1c-3ccc(OC)c1OC.[Cl-]", "values": [{"measurement": "fold change (FC)", "setting": "HepG2 [1]", "value": 0.92}]}, {"compound": "COc1ccc2cc3[n+](cc2c1O)CCc1cc2c(cc1-3)OCO2", "values": [{"measurement": "Activity", "setting": "HepG2 [3]", "value": "Active"}]}, {"compound": "COc1ccc2cc3[n+](cc2c1Cl)CCc1cc2c(cc1-3)OCO2.[Cl-]", "values": [{"measurement": "fold change (FC)", "setting": "HepG2 [1]", "value": 1.12}]}, {"compound": "COc1ccc2c(c1OC)CC[n+]1cc3c(OC)c(OC)ccc3cc1-2.[Cl-]", "values": [{"measurement": "fold change (FC)", "setting": "HepG2 [1]", "value": 0.89}]}, {"compound": "CCOc1cc2cc3[n+](cc2cc1OC)CCc1cc2c(cc1-3)OCO2.[Cl-]", "values": [{"measurement": "fold change (FC)", "setting": "HepG2 [1]", "value": 0.91}]}, {"compound": "CCOc1cc2c(cc1OC)-c1cc3ccc(OC)c(OC)c3c[n+]1CC2.[Cl-]", "values": [{"measurement": "fold change (FC)", "setting": "HepG2 [1]", "value": 1.02}]}, {"compound": "COc1cc(Br)c2cc3[n+](cc2c1O)CCc1cc2c(cc1-3)OCO2.[Cl-]", "values": [{"measurement": "fold change (FC)", "setting": "HepG2 [1]", "value": 0.94}]}, {"compound": "CCOc1cc2c(cc1OC)CC[n+]1cc3c(OC)c(OC)ccc3cc1-2.[Cl-]", "values": [{"measurement": "fold change (FC)", "setting": "HepG2 [1]", "value": 1}]}, {"compound": "COc1ccc2cc3n(cc-2c1=O)CCc1cc2c(cc1-3)OCO2", "values": [{"measurement": "Activity", "setting": "HepG2 [3]", "value": "Active"}]}]}
